IC50, inhibition and Activity data for 10 compounds are collected here from ChEMBL document CHEMBL5030510, “Designed β-Hairpins Inhibit LDH5 Oligomerization and Enzymatic Activity” (J Med Chem, 2021).

Active and inactive are the calls of the source. No cut-off for these calls is given here. Where a SMILES comes first, the peptide text is derived from it. Bridges are numbered along the chain shown (N, C = ends). Some results are limits rather than exact numbers.

For assay [1], the target named is T1, L-lactate dehydrogenase A chain (Homo sapiens, UniProt P00338). Briefly: Inhibition of recombinant full length N-terminal His-tagged human LDHA expressed in Escherichia coli using pyruvate as substrate and NADH as cofactor incubated for 2 hrs by fluorescence assay. An outline of the steps: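 Reassociation activity assay: 900 nM LDHA stock in phosphate pH 7.4/EDTA/0.05% BSA, acidified 2 min with glycine pH 2.5/BSA. Peptide added in 0.25 M phosphate pH 7.6 and incubated 2 h at RT. Aliquot diluted, then pyruvate (3 mM final) and NADH (0.3 mM final) added. IC50 from dose-response fit.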

Assay [2] has as its target T1, L-lactate dehydrogenase A chain. Briefly: Inhibition of recombinant full length N-terminal His-tagged human LDHA oligomerization expressed in Escherichia coli at 150 uM at pH 2.5 to 7.4 measured after 2 hrs by SDS-PAGE analysis. An outline of the steps: (§1)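 Oligomer state: LDHA (1.3 µM) acidified 2 min with 0.1 M glycine pH 2.5, then peptide added in 0.25 M phosphate pH 7.6, 1 mM EDTA, for 2 h at RT. Cross-linked with glutaraldehyde (5% stock), heated 3 min at 85 °C in LDS buffer, and run on 4–12% Bis-Tris gel in MES buffer.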

Assay [3] shares this target. Briefly: Binding affinity to recombinant full length N-terminal His-tagged human LDHA expressed in Escherichia coli assessed as reduction in fluorecence polarization measured after 2 hrs by Alexa Fluor 488 based fluorescence polarization assay. An outline of the steps:
(§2)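 Competition FP: LDH5 held 2 min in 0.1 M glycine pH 2.5, then inhibitor added at the reassociation step with Alexa488-labeled cGm peptide (final 12 nM) in 0.25 M phosphate pH 7.6, 1 mM EDTA, with 152.5 nM LDH5. Incubated 2 h at room temperature. FP read at ex 485/em 520 nm. 100% set by probe plus LDH5 alone.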

The target is the same in assay [4]. Briefly: Inhibition of recombinant full length N-terminal His-tagged human LDHA oligomerization expressed in Escherichia coli at 90 to 150 uM at pH 2.5 to 7.4 measured after 2 hrs by SDS-PAGE analysis. To be noted: dose 90-150 µM. An outline of the steps:
as §1

For assay [5] the target is unchanged. As to the kind of experiment: Binding affinity to recombinant full length N-terminal His-tagged human LDHA expressed in Escherichia coli assessed as reduction in fluorecence polarization at up to 10000 nM measured after 2 hrs by Alexa Fluor 488 based fluorescence polarization assay. Particulars: dose nM <=10000, time 2.0 hrs. An outline of the steps: as §2

For assay [6] the target is unchanged. Briefly: Binding affinity to recombinant full length N-terminal His-tagged human LDHA expressed in Escherichia coli assessed as reduction in fluorecence recovery measured after 2 hrs by tryptophan fluorescence emission assay. An outline of the steps:
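Intrinsic Trp fluorescence: 4 µM LDHA (stock) dissociated 2 min in 0.1 M glycine pH 2.5, then peptide added in 0.25 M phosphate pH 7.6, 1 mM EDTA. No-LDHA blank subtracted. Zero set at pH 2.5 and maximum at the pH 2.5→7.4 control. LDH5 final 0.6 µM.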

Assay [7] shares this target. Briefly: Binding affinity to recombinant full length N-terminal His-tagged human LDHA expressed in Escherichia coli at up to 100 uM measured after 2 hrs by Alexa Fluor 488 based fluorescence polarization assay. Particulars: dose microM <=100, time 2.0 hrs. An outline of the steps: as §2
The target is the same in assay [8]. As to the kind of experiment: Binding affinity to recombinant full length N-terminal His-tagged human LDHA expressed in Escherichia coli at 12 nM measured after 2 hrs by Alexa Fluor 488 based fluorescence polarization assay relative to control. An outline of the steps: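 Direct binding FP: LDH5 two-fold serial dilution from 3.375 µM in 0.01 M phosphate pH 7.4, 1 mM EDTA. Held 2 min in glycine pH 2.5, then labeled peptide added (final 12 nM) in 0.25 M phosphate pH 7.6, 1 mM EDTA. Incubated 2 h at RT. FP read at ex 485/em 520 nm. Saturation signal fitted by non-linear regression and set as 100% binding.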
(In general: In fluorescence polarisation assays a small probe gives low polarisation when free and higher when bound to something large.)

One may read the IC50 as the concentration needed to halve the response being measured. Regarding `CC(C)C[C@@H]1NC(=O)[C@H](CCCNC(=N)N)NC(=O)[C@H](CCCNC(=N)N)NC(=O)[C@@H](NC(=O)CN)CSSC[C@@H](C(=O)N[C@@H](CCCNC(=N)N)C(=O)NCC(=O)N[C@@H](CCCNC(=N)N)C(=O)O)NC(=O)[C@H](C(C)C)NC(=O)[C@H]([C@@H](C)O)NC(=O)[C@H](Cc2ccccc2)NC(=O)[C@@H]2CSSC[C@H](NC1=O)C(=O)N[C@@H](Cc1ccc(O)cc1)C(=O)N[C@@H](CCCNC(=N)N)C(=O)N[C@@H](Cc1ccccc1)C(=O)N[C@@H](Cc1c[nH]c3ccccc13)C(=O)N2` (H-GCRRLCYRFWCFTVCRGR-OH; disulfide 2-15, 6-11), in assay [1], the IC50 turned out to be 2.5 µM. Also, the inhibition entry in assay [2] and in assay [4] was “Active” throughout. Moreover, in assay [3], the Activity entry was “Dose-Dependent Effect”.
As for `O=C1N[C@](c2ccc(N3CCOCC3)cc2)(c2ccsc2)CC(O)=C1Sc1ccccc1Cl`, the inhibition entry in assay [2] is “inactive”. In addition, the result in assay [5] was inactive.
As for `CC[C@H](C)[C@@H]1NC(=O)CNC(=O)[C@H](CCCNC(=N)N)NC(=O)[C@H](Cc2ccc(O)cc2)NC(=O)[C@@H]2CSSC[C@H](NC1=O)C(=O)N[C@@H](C(C)C)C(=O)N[C@@H]([C@@H](C)O)C(=O)N[C@@H](Cc1ccc(O)cc1)C(=O)N[C@H](C(=O)N[C@@H](CCCNC(=N)N)C(=O)NCC(=O)N[C@@H](CCCNC(=N)N)C(=O)O)CSSC[C@H](NC(=O)CN)C(=O)N[C@@H](CCCNC(=N)N)C(=O)N[C@@H](CCCNC(=N)N)C(=O)N[C@@H](CC(C)C)C(=O)N2` (H-GCRRLCYRGICVTYCRGR-OH; disulfide 2-15, 6-11), the half-maximal inhibitory concentration (IC50) in assay [1] was determined as 24.8 µM. Also, the Activity entry in assay [6] is “Dose-Dependent Effect”.
For the compound `CC(C)C[C@@H]1NC(=O)[C@H](CCCNC(=N)N)NC(=O)[C@H](CCCNC(=N)N)NC(=O)[C@@H](NC(=O)CN)CSSC[C@@H](C(=O)N[C@@H](CCCNC(=N)N)C(=O)NCC(=O)N[C@@H](CCCNC(=N)N)C(=O)O)NC(=O)[C@H](C(C)C)NC(=O)[C@H]([C@@H](C)O)NC(=O)[C@H](Cc2ccccc2)NC(=O)[C@@H]2CSSC[C@H](NC1=O)C(=O)N[C@@H](Cc1ccc(O)cc1)C(=O)N[C@@H](CCCCN)C(=O)N[C@@H](CCC(N)=O)C(=O)N[C@@H](CCCNC(=N)N)C(=O)N2`, in assay [1], the 50% inhibitory concentration (IC50) came out at 24 µM.
Turning to `CC(C)C[C@@H]1NC(=O)[C@H](CCCNC(=N)N)NC(=O)[C@H](CCCNC(=N)N)NC(=O)[C@@H](NC(=O)CN)CSSC[C@@H](C(=O)N[C@@H](CCCNC(=N)N)C(=O)NCC(=O)N[C@@H](CCCNC(=N)N)C(=O)O)NC(=O)[C@H](Cc2ccc(O)cc2)NC(=O)[C@H]([C@@H](C)O)NC(=O)[C@H](C(C)C)NC(=O)[C@@H]2CSSC[C@H](NC1=O)C(=O)N[C@@H](Cc1ccc(O)cc1)C(=O)N[C@@H](CCCCN)C(=O)N[C@@H](CCC(N)=O)C(=O)N[C@@H](CCCNC(=N)N)C(=O)N2`, the IC50 in assay [1] came out at 36.6 µM.
Consider `CC(C)C[C@@H]1NC(=O)[C@H](CCCNC(=N)N)NC(=O)[C@H](CCCNC(=N)N)NC(=O)[C@@H](NC(=O)[C@@H](N)CCCCN)CSSC[C@@H](C(=O)N[C@@H](CCCNC(=N)N)C(=O)NCC(=O)N[C@@H](CCCNC(=N)N)C(=O)O)NC(=O)[C@H](Cc2ccc(O)cc2)NC(=O)[C@H]([C@@H](C)O)NC(=O)[C@H](C(C)C)NC(=O)[C@@H]2CSSC[C@H](NC1=O)C(=O)N[C@@H](Cc1ccc(O)cc1)C(=O)N[C@@H](CCCNC(=N)N)C(=O)N[C@@H](CCC(N)=O)C(=O)N[C@@H](CCCNC(=N)N)C(=O)N2` (H-KCRRLCYRQRCVTYCRGR-OH; disulfide 2-15, 6-11), for which the result in assay [7] was Active. Moreover, the Activity entry in assay [3] was “Dose-Dependent Effect”; in assay [8], 50%.
`CC[C@H](C)[C@@H]1NC(=O)CNC(=O)[C@H](CCCNC(=N)N)NC(=O)[C@H](Cc2ccc(O)cc2)NC(=O)[C@@H]2CSSC[C@H](NC1=O)C(=O)N[C@@H](Cc1ccc(O)cc1)C(=O)N[C@@H](CCCNC(=N)N)C(=O)N[C@@H](CCCNC(=N)N)C(=O)N[C@H](C(=O)N[C@@H](CCCNC(=N)N)C(=O)NCC(=O)O)CSSC[C@H](NC(=O)[C@H](Cc1c[nH]c3ccccc13)NC(=O)[C@@H](N)CCCCN)C(=O)N[C@@H](Cc1ccccc1)C(=O)N[C@@H](CCCNC(=N)N)C(=O)N[C@@H](C(C)C)C(=O)N2`: in assay [1], the IC50 amounted to 29.1 µM.
With `CC(C)C[C@@H]1NC(=O)[C@H](CCCNC(=N)N)NC(=O)[C@H](CCCNC(=N)N)NC(=O)[C@@H](NC(=O)CN)CSSC[C@@H](C(=O)N[C@@H](CCCNC(=N)N)C(=O)NCC(=O)N[C@@H](CCCNC(=N)N)C(=O)O)NC(=O)[C@H](C(C)C)NC(=O)[C@H]([C@@H](C)O)NC(=O)[C@H](Cc2ccccc2)NC(=O)[C@@H]2CSSC[C@H](NC1=O)C(=O)N[C@@H](CC(=O)O)C(=O)N[C@@H](CCCNC(=N)N)C(=O)N[C@@H](Cc1ccccc1)C(=O)N[C@@H](C)C(=O)N2` (H-GCRRLCDRFACFTVCRGR-OH; disulfide 2-15, 6-11), the IC50 in assay [1] was more than 40 µM. The result in assay [6] was inactive.
Turning to `CC(=O)N1CCC[C@H]1C(=O)N[C@H](C(=O)N[C@@H](CCC(N)=O)C(=O)N[C@@H](CCCNC(=N)N)C(=O)N[C@H](C(=O)NCC(N)=O)[C@@H](C)O)C(C)C`, the IC50 in assay [1] is more than 40 µM.
Still for that read-out and setting: as for `CC(=O)NCC(=O)N[C@@H](CC(N)=O)C(=O)N[C@@H](Cc1ccc(O)cc1)C(=O)N[C@H](C(=O)N[C@@H](Cc1c[nH]c2ccccc12)C(=O)N[C@@H](CC(C)C)C(N)=O)[C@@H](C)O`, the figure is more than 40 µM.
